Measurements published in ChEMBL document CHEMBL1212912, “Phenylsulfonylfuroxans as modulators of multidrug-resistance-associated protein-1 and P-glycoprotein” (J Med Chem, 2010).
Activity calls are given as the source filed them. The calls are words filed in the database; no cut-off is given here.

Tests used:
[1] = biological target: ATP-dependent translocase ABCB1 (Homo sapiens, UniProt P08183); assay: Inhibition of MDR1 expressed in MDCK cells assessed as calcein AM accumulation by fluorescence assay; format: cell-based
Chain of ATP-dependent translocase ABCB1 (P08183 whole entry): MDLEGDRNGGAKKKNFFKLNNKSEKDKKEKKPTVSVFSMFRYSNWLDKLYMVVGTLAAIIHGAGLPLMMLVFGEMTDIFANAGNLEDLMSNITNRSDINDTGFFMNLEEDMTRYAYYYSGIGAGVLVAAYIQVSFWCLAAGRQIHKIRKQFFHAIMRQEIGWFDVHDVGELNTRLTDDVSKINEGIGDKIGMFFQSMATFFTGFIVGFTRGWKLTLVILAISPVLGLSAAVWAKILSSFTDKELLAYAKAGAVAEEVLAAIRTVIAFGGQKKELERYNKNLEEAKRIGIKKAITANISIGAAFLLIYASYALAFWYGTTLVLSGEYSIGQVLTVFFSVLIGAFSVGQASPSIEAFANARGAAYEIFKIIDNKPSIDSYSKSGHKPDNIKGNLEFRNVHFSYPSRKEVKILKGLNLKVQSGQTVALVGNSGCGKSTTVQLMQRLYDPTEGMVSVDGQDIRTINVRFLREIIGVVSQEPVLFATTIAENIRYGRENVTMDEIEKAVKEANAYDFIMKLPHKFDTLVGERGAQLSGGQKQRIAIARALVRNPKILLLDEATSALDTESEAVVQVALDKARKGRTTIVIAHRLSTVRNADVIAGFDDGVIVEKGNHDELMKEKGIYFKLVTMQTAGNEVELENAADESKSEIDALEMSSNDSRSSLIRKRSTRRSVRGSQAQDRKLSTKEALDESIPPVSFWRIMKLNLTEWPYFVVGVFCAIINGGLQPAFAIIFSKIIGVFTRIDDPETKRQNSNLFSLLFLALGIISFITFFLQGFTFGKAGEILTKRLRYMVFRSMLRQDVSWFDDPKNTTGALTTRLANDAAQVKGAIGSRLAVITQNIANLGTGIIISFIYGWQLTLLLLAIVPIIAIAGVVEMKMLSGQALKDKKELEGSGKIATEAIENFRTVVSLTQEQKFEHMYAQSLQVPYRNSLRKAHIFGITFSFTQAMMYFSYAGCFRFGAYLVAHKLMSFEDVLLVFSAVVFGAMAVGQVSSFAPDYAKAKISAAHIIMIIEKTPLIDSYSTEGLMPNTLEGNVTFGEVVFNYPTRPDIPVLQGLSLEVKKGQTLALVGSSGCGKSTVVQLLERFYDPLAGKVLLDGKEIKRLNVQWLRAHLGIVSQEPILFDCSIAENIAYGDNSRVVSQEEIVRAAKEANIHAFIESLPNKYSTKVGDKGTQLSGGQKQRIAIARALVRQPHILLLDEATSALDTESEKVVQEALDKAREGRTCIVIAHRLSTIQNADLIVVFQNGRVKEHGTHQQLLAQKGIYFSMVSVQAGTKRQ
How it was run: (§1)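 MDCK cells overexpressing MRP1 or MDR1 (P-gp) were seeded at 50,000/well and grown to confluence overnight. Compound in medium was added for 30 min at 37°C, then calcein-AM (2.5 µM final, in PBS) for 30 min. Cells were washed 3× with ice-cold PBS and fluorescence read at ex 485/em 535 nm. The increase over untreated basal level was fitted against log[dose] to give EC50.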

[2] = biological target: Multidrug resistance-associated protein 1 (Homo sapiens, UniProt P33527); assay: […] MRP1 expressed in MDCK cells assessed as calcein AM accumulation by fluorescence assay; format: cell-based; how it was run: as §1
Chain of Multidrug resistance-associated protein 1 (P33527 whole entry): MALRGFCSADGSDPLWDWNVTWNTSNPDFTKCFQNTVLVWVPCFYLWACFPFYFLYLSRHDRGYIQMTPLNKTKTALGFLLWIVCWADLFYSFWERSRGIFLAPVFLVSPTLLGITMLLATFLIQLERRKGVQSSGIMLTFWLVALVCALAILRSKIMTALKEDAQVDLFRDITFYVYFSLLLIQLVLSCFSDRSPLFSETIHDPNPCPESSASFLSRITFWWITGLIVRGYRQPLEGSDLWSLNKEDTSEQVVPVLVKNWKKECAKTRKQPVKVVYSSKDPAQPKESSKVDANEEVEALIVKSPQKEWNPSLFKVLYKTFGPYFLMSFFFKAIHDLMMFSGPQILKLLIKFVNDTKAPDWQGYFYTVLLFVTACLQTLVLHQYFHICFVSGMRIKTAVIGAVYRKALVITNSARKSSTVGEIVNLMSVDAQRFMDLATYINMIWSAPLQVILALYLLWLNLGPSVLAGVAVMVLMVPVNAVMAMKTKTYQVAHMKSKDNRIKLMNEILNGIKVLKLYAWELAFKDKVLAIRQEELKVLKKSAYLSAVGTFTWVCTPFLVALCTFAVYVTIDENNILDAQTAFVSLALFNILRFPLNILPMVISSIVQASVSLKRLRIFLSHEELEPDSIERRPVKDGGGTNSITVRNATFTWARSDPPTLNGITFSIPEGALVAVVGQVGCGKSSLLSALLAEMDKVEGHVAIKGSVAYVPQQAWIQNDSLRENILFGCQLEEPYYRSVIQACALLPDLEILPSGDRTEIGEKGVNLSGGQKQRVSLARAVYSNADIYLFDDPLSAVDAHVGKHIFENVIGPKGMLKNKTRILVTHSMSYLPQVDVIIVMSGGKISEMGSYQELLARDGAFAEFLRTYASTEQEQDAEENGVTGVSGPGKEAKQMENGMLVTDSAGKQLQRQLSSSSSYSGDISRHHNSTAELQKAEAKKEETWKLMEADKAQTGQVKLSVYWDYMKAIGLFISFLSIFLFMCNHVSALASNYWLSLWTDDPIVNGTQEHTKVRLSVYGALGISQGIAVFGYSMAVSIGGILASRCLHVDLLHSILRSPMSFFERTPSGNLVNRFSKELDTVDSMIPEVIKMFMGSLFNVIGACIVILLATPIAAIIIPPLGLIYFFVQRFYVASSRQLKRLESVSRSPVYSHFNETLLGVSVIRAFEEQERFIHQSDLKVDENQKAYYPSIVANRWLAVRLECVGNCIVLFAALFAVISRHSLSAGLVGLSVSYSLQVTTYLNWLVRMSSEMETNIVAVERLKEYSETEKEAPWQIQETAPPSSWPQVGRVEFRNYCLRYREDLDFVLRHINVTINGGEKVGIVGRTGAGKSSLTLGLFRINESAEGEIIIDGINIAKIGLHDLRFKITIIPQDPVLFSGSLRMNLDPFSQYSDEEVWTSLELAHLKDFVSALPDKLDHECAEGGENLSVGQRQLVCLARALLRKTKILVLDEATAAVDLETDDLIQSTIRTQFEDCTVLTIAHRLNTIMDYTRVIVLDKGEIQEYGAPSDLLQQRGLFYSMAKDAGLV

[3] = tested on: MDCK; assay: Inhibition of Pgp-mediated doxorubicine accumulation in MDCK cells assessed as nitreated-Pgp level at 10 uM by immunoprecipitation; format: cell-based; conditions: Canis lupus familiaris
[4] = tested on: MDCK; assay: Antiproliferative activity against MDCK cells at 10 uM by MTT assay; format: cell-based, Canis lupus familiaris; conditions: dog
How it was run: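 MDCK-MDR1 cells grown in DMEM high glucose with 10% FBS and 2 mM glutamine at 37°C in 5% CO2. Seeded at 20000 cells/well, then treated next day with compound at 10 μM with solvent controls. MTT 0.5 mg/mL added after 24 or 48 h and incubated 3 h at 37°C. Formazan dissolved in DMSO; absorbance read at 570 and 630 nm.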

Structure (SMILES) | EC50 [1] [µM] | EC50 [2] [µM] | Activity [3] | Activity [4] [%]
COc1no[n+]([O-])c1-c1ccccc1 | > 100 |  |  | 
CCCCOc1nonc1S(=O)(=O)c1ccccc1 | 49.7 |  |  | 
Cc1c(-c2ccccc2)no[n+]1[O-] | > 100 |  |  | 
CCCCCCCCCCOc1no[n+]([O-])c1S(=O)(=O)c1ccccc1 | 3.31 |  |  | 
O=S(=O)(c1ccccc1)c1c(Oc2ccccc2)no[n+]1[O-] | 20.5 | 13.6 |  | 
O=S(=O)(c1ccccc1)c1c(-c2ccccc2)no[n+]1[O-] | 10 |  |  | 
O=[N+]([O-])c1c(-c2ccccc2)n[o+]n1[O-] | 53 | 45 |  | 
NS(=O)(=O)c1no[n+]([O-])c1-c1ccccc1 | > 100 |  |  | 
N#Cc1c(S(=O)(=O)c2ccccc2)no[n+]1[O-] | 55.4 | 72 |  | 
CCCCCCOc1no[n+]([O-])c1S(=O)(=O)c1ccccc1 | 3.35 | 12 | Active | 
Cc1c(S(=O)(=O)c2ccccc2)no[n+]1[O-] | > 100 |  |  | 
N#Cc1no[n+]([O-])c1S(=O)(=O)c1ccccc1 | 7.4 | 29.5 |  | 
O=S(=O)(c1ccccc1)c1no[n+]([O-])c1S(=O)(=O)c1ccccc1 | 3 | 15.1 |  | 
CC(C)Oc1no[n+]([O-])c1S(=O)(=O)c1ccccc1 | 2.15 | 63 |  | 30
CC1(C)CCC(C)(C)c2cc(-c3cc(-c4ccc(C(=O)O)cc4)no3)ccc21 | 1.5 |  |  | 
[O-][n+]1onc(-c2ccccc2)c1-c1ccccc1 | > 100 |  |  | 
NC(=O)c1c(-c2ccccc2)no[n+]1[O-] | > 100 |  |  | 

Structure (SMILES) | EC50 [1] [µM] | EC50 [2] [µM] | Activity [3] | Activity [4] [%]
CCCCCCCCOc1no[n+]([O-])c1S(=O)(=O)c1ccccc1 | 4.6 |  |  | 
O=S(=O)(c1ccccc1)c1no[n+]([O-])c1-c1ccccc1 | 46 |  |  | 
CCOc1no[n+]([O-])c1S(=O)(=O)c1ccccc1 | 12 | 49.1 |  | 
NC(=O)c1no[n+]([O-])c1-c1ccccc1 | > 100 |  |  | 
NS(=O)(=O)c1c(-c2ccccc2)no[n+]1[O-] | > 100 |  |  | 
Nc1c(-c2ccccc2)no[n+]1[O-] | > 100 |  |  | 
Cc1no[n+]([O-])c1-c1ccccc1 | > 100 |  |  | 
COc1c(-c2ccccc2)no[n+]1[O-] | > 100 |  |  | 
Nc1no[n+]([O-])c1-c1ccccc1 | > 100 |  |  | 
NC(=O)c1c(S(=O)(=O)c2ccccc2)no[n+]1[O-] | 52.6 |  |  | 
CCC(C)Oc1no[n+]([O-])c1S(=O)(=O)c1ccccc1 (stereo not drawn) | 2.23 | 46 |  | 45
N#Cc1no[n+]([O-])c1-c1ccccc1 | > 100 |  |  | 
CCCCCCOc1nonc1S(=O)(=O)c1ccccc1 | 32.2 |  |  | 
NC(=O)c1no[n+]([O-])c1S(=O)(=O)c1ccccc1 | 50 | 85.8 |  | 
Cc1no[n+]([O-])c1S(=O)(=O)c1ccccc1 | 28.3 |  |  | 
CCCCOc1no[n+]([O-])c1S(=O)(=O)c1ccccc1 | 2.26 | 7.61 | Active | 
